This is an account of results in ChEMBL document CHEMBL1142936, “Library synthesis and screening: 2,4-diphenylthiazoles and 2,4-diphenyloxazoles as potential novel prion disease therapeutics” (2007).

The target in assay [1] is Major prion protein (Homo sapiens) (UniProt P04156). Nature of the assay: Binding affinity at human PrPC at 40 uM by SPR assay.
Assay [2] addresses Major prion protein (Mus musculus) (UniProt P04925). Description: Binding affinity at mouse PrPC at 40 uM by SPR assay.
Assay [3] in a line: Inhibition of PrPSc formation in mouse SMB cells at 2.5 uM after 5 days […] relative to control. It counts as functional. The settings on record: 120 h. The essentials:
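Scrapie-infected SMB mouse cells seeded at 3 × 10⁴ per well, attached 24 h, then exposed 5 days to compound. DMSO stocks were 400× final, diluted 20-fold into Hank's salt solution, then 20-fold into medium. Lysates were dot-blotted at about 30-40 µg protein, guanidine thiocyanate treated, and probed with anti-PrP 6H4 with ECL detection. PrP^Sc was expressed relative to untreated control, as the mean of triplicates with standard deviation.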

For orientation: inhibition means the change of the read-out against control, counted positive when it falls. Read a high inhibition as a response far below the control.

Major prion protein (Mus musculus), sequence (P04925 whole entry): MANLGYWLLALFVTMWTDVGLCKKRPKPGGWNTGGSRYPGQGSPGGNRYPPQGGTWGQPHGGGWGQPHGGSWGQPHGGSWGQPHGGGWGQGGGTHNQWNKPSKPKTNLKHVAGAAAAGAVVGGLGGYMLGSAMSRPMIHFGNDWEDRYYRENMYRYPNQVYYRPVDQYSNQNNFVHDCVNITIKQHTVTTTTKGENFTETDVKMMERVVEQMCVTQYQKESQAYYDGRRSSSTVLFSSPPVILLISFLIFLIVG

For the compound `O=C(Nc1sc(-c2ccccc2)nc1-c1ccccc1)C1CC1`, the RUmax in assay [1] and in assay [2] was 0% in each case.

For `CC(C)(C)OC(=O)Nc1oc(-c2ccccc2)nc1-c1ccccc1`, the figures for the RUmax in assay [1] and in assay [2] were 11.3% and 10.6%, respectively.

On to `O=C(Nc1oc(-c2ccccc2)nc1-c1ccccc1)c1ccc2ccccc2n1`, for which the RUmax in assay [1] and in assay [2] was 0% in each case.

In the case of `O=C(Nc1sc(-c2ccccc2)nc1-c1ccccc1)c1nc2ccccc2s1`, the RUmax in assay [1] was determined as 40.1%; in assay [2] it was 0%.

On to `O=C(Nc1sc(-c2ccccc2)nc1-c1ccccc1)c1cccc(C(F)(F)F)c1`, for which the RUmax in assay [1] was 65%; in assay [2] it was 0%.

As to `O=C(Nc1oc(-c2ccccc2)nc1-c1ccccc1)C(F)(F)F`, the RUmax is 13.7% in assay [1] and 22% in assay [2]. In assay [3], this compound returned an inhibition at 2.5 µM of 35.1%.

Consider `O=C(Nc1sc(-c2ccccc2)nc1-c1ccccc1)c1ccc([N+](=O)[O-])o1`, for which the RUmax in assay [1] and in assay [2] was 0% each time.

Consider `CCCC(CCC)C(=O)Nc1sc(-c2ccccc2)nc1-c1ccccc1`, for which the RUmax in assay [1] and in assay [2] was 0% each time.

For `O=C(Nc1oc(-c2ccccc2)nc1-c1ccccc1)c1ccc(F)cc1`, the RUmax in assay [1] and in assay [2] was 0% throughout.

In the case of `O=C(Nc1sc(-c2ccccc2)nc1-c1ccccc1)c1ccncc1`, the RUmax in assay [1] worked out at 5%; in assay [2] it was 8.5%.

`O=C(Nc1sc(-c2ccccc2)nc1-c1ccccc1)c1ccco1`: the results for the RUmax in assay [1] and in assay [2] were 6.5% and 8.4%, respectively.

With `O=C(Nc1oc(-c2ccccc2)nc1-c1ccccc1)c1cc2ccccc2s1`, the RUmax in assay [1] was 48%; in assay [2], 59.6%.

As for `O=C(Nc1oc(-c2ccccc2)nc1-c1ccccc1)c1ccc([N+](=O)[O-])o1`, the RUmax in assay [1] and in assay [2] was 0% throughout.

As to `O=C(Nc1oc(-c2ccccc2)nc1-c1ccccc1)c1cc2ccccc2o1`, the RUmax in assay [1] is 48.9%; in assay [2], 58%.

In the case of `O=C(Nc1sc(-c2ccccc2)nc1-c1ccccc1)c1cc2ccccc2s1`, the RUmax in assay [1] was 21.1%; in assay [2], 0%.

As for `O=C(Nc1sc(-c2ccccc2)nc1-c1ccccc1)c1cccnc1`, the RUmax in assay [1] and in assay [2] was 0% in each case.

Turning to `O=C(Nc1sc(-c2ccccc2)nc1-c1ccccc1)c1ccno1`, the RUmax in assay [1] and in assay [2] was 0% throughout.

As for `O=C(Nc1oc(-c2ccccc2)nc1-c1ccccc1)c1cccs1`, the RUmax came to 27.5% in assay [1] and 37.4% in assay [2].

In the case of `COc1ccc(C(=O)Nc2oc(-c3ccccc3)nc2-c2ccccc2)cc1`, the RUmax in assay [1] and in assay [2] was 0% each time.

In the case of `O=C(Nc1oc(-c2ccccc2)nc1-c1ccccc1)c1ccncc1`, the RUmax in assay [1] and in assay [2] was 0% in each case.

In the case of `O=C(Nc1sc(-c2ccccc2)nc1-c1ccccc1)C(F)(F)F`, the results for the RUmax in assay [1] and in assay [2] were 9.5% and 18.7%, respectively. The compound also gave an inhibition at 2.5 µM in assay [3] of 13.7%.

For the compound `Cc1ccc(C(=O)Nc2sc(-c3ccccc3)nc2-c2ccccc2)s1`, the RUmax in assay [1] amounted to 19.8%; in assay [2] it was 0%.

As to `O=C(Nc1oc(-c2ccccc2)nc1-c1ccccc1)c1ccno1`, the RUmax was found to be 18.3% in assay [1] and 21.7% in assay [2].

Regarding `O=C(Nc1sc(-c2ccccc2)nc1-c1ccccc1)c1ccccc1C(F)(F)F`, the RUmax in assay [1] and in assay [2] was 0% each time.

Consider `O=C(Nc1oc(-c2ccccc2)nc1-c1ccccc1)c1ccc(C(F)(F)F)cc1`, for which the RUmax in assay [1] and in assay [2] was 0% in each case.

Consider `O=C(Nc1oc(-c2ccccc2)nc1-c1ccccc1)c1ccco1`, for which the results for the RUmax in assay [1] and in assay [2] were 3.8% and 0%, respectively.

For `O=C(Nc1oc(-c2ccccc2)nc1-c1ccccc1)C1CC1`, the RUmax in assay [1] and in assay [2] was 0% each time.

Consider `O=C(Nc1oc(-c2ccccc2)nc1-c1ccccc1)c1cccnc1`, for which the values for the RUmax in assay [1] and in assay [2] were 37.3% and 40%, respectively.

For the compound `O=C(Nc1sc(-c2ccccc2)nc1-c1ccccc1)c1ccccc1`, the RUmax in assay [1] and in assay [2] was 0% throughout.

Turning to `O=C(Nc1sc(-c2ccccc2)nc1-c1ccccc1)c1ccc(C(F)(F)F)cc1`, the RUmax in assay [1] and in assay [2] was 0% each time.
